Measured values published in ChEMBL document CHEMBL6134796, “Development and Evaluation of Indole-Based Phospholipase D Inhibitors for Lung Cancer Immunotherapy” (J Med Chem, 2025).
Activity calls are given as the source filed them. The calls are words filed in the database; no cut-off is given here.

Experiments:
[1] = biological target: T1, Phospholipase D1 (Mus musculus) (UniProt Q9Z280); test: In vivo inhibition of PLD1 in male C57BL/6 mouse allografted with mouse Lewis lung carcinoma cell line assessed as increase in calreticulin expression at 10 mg/kg, po by immunofluorescence analysis; type: functional, organism-based
T1 sequence (whole entry): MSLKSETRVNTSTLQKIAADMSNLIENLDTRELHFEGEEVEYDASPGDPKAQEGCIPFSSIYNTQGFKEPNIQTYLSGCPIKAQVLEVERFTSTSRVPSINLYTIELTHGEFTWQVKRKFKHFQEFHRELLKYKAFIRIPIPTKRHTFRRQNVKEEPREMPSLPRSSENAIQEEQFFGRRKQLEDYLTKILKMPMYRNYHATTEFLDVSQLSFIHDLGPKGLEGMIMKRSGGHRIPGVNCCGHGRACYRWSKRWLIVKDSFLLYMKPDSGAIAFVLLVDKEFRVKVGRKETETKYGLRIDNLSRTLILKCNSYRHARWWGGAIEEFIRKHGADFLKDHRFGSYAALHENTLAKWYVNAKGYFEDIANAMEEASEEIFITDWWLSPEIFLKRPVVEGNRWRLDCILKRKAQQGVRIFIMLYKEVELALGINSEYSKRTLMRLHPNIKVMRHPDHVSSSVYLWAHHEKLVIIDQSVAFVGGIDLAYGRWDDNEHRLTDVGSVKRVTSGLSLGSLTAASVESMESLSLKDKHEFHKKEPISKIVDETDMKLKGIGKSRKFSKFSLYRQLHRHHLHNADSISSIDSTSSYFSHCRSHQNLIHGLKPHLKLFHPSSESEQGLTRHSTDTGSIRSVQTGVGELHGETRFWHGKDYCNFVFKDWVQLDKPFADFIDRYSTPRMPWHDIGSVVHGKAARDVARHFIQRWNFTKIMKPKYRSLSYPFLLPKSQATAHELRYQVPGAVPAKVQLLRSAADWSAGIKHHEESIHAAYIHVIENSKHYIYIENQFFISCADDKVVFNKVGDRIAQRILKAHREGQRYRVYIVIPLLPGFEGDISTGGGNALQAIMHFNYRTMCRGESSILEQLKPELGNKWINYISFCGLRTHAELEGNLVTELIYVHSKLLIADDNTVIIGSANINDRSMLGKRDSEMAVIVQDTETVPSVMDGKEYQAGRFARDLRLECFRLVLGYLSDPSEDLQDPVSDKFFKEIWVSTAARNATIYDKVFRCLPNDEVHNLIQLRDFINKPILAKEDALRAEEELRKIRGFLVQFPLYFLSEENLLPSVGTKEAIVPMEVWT

[2] = biological target: Phospholipase D2 (Homo sapiens) (UniProt O14939); test: Inhibition of PLD2 (unknown origin) overexpressed in human A549 cells; type: cell-based
Procedure, shortened: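 A549 cells transfected with wild-type PLD1, PLD1 mutants (L425A, F614A, F789A) or PLD2, then compound-treated. PLD activity measured as [3H]phosphatidylbutanol formed in the presence of 1-butanol after [3H]myristic acid labeling, expressed as % of total lipid cpm. At least three independent experiments.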

A549 = test: Induction of apoptosis in human A549 cells by annexin V and PI staining based flow cytometry analysis; type: functional, cell-based
[3] = Metabolic stability in human plasma assessed as parent compound remaining at 10 uM measured after 120 mins; type: ADME, cell-free; details: read-out: Stability
Procedure, shortened: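 Citrated human plasma spiked to final 10 μM, incubated at 37 °C for 0, 30 and 120 min; quenched with acetonitrile containing internal standard, vortexed, centrifuged at 4 °C; parent remaining quantified by LC-MS/MS in MRM mode on C18 column, formic acid water/acetonitrile gradient.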

[4] = biological target: T1, Phospholipase D1 (Mus musculus); test: In vivo inhibition of PLD1 in male C57BL/6 mouse allografted with mouse Lewis lung carcinoma cell line assessed as increase in IL-17+ th17 cell population at 10 mg/kg, po by immunofluorescence analysis; type: functional, organism-based
Procedure, shortened: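 Same LLC syngeneic C57BL/6 model, 10 mg/kg PO every other day for 3 weeks. Tumor tissues were stained by immunofluorescence for CD80+ and CD163+ cells, CD8+ T cells, and CD4+/IL-17+ and Treg populations. Nuclei were counterstained with 1 μM Hoechst 33342 and imaged by confocal microscopy.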

Chain of Phospholipase D2 (Homo sapiens) (O14939 whole entry): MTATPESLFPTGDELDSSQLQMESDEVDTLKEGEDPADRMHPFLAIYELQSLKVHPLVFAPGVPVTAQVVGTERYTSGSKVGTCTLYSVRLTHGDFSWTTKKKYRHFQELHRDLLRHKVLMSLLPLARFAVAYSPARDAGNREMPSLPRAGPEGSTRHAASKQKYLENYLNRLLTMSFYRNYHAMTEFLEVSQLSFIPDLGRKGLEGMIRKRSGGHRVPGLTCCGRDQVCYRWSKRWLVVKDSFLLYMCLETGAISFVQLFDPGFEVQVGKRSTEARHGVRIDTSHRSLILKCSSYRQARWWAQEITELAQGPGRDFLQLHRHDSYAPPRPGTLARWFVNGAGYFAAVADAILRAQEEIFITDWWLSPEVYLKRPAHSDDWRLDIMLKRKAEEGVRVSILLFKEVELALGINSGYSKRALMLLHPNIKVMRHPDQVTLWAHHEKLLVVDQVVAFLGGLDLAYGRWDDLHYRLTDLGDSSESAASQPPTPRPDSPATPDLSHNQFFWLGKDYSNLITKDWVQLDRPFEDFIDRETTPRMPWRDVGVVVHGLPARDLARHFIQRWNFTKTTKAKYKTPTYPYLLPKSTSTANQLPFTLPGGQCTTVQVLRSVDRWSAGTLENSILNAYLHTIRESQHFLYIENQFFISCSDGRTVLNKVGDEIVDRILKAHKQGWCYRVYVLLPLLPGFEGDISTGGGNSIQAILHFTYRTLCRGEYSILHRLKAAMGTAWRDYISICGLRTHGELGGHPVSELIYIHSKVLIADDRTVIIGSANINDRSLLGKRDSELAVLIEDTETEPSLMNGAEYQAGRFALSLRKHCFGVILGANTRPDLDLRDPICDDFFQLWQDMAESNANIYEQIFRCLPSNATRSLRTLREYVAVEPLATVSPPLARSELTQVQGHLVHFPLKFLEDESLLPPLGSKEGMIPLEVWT

For `O=C(CCc1c[nH]c2ccccc12)Nc1cc(C(F)(F)F)cc(C(F)(F)F)c1`, the inhibition [1] was “Active”, the inhibition [2] was “inactive” and the Activity (A549) was “Active”. For the same compound, the remaining at 2 h, 10 µM [3] was 94.6% and the inhibition [4] was “Active”.
